Screening data: PubChem BioAssay, Broad Institute
ALR inh = inhibitors of human ALR sulfhydryl oxidase, primary screen, biochemical, H2O2 detection, HRP-luminol luminescence, single point; hit rate 3.8% among 290,000; purified ALR, DTT oxidation; inhibition, % (no concentration beside the values); FAD-linked sulfhydryl oxidase ALR (Homo sapiens), P55789; AID 485317, 2010;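 active = mean replicate inhibition above about 79%, with every replicate also reaching it, limit read from the data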
Target sequence (P55789 whole entry, looked up): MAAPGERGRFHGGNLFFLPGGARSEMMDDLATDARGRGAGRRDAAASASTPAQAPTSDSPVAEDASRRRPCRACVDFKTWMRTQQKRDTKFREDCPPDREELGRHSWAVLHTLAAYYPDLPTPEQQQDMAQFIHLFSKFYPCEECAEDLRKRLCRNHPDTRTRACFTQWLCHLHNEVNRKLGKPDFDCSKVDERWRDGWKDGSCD
Rtt109 Vps75 = inhibitors of C. albicans Rtt109/Vps75 HAT, primary screen, biochemical, ThioGlo CoA-SH fluorescence, plate reader; Histone acetyltransferase RTT109 (Candida albicans (strain SC5314 / ATCC MYA-2876)), …; purified Rtt109/Vps75, 4 h; inhibition, % at 34.9 µM; hit rate 0.16% among 330,000;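 active = inhibition of at least 50% in every replicate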
Target sequence (Q5AAJ8 whole entry, looked up): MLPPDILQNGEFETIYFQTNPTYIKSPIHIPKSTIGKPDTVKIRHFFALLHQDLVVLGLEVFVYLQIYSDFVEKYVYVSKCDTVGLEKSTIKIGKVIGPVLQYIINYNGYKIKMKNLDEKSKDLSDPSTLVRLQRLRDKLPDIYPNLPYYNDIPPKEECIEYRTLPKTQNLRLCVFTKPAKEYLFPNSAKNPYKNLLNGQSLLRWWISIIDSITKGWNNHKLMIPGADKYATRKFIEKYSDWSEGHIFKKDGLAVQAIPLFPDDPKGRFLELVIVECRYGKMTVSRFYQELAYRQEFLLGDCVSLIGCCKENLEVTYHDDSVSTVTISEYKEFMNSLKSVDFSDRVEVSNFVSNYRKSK
Dyrk1A ADPGlo = rat Dyrk1A kinase inhibitors, primary screen, biochemical, single point, plate reader; Dual specificity tyrosine-phosphorylation-regulated kinase 1A (Rattus norvegicus), Q63470; ADP-Glo luminescence, NFATc1 peptide; inhibition, % at 12.5 µM; hit rate 0.43% among 310,000; AID 504441, 2011; in the data active = inhibition above about 50%
CAL PDZ FP-1 = untagged CAL PDZ binding inhibitors, primary screen, biochemical, fluorescence polarization, HTS | Golgi-associated PDZ and coiled-coil motif-containing protein (Homo sapiens), Q9HD26 | purified CAL PDZ, TMR-peptide fluorescence polarization, 1 h | inhibition, % at 24.9 µM | hit rate 0.92% among 300,000 | AID 602252, 2012;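 active = mean inhibition of at least 30% with at least half of replicates also reaching 30%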
CAL PDZ FP-2 = CAL PDZ peptide-binding inhibitors, primary screen, biochemical, fluorescence polarization, Cer-tagged CAL PDZ, HTS. Golgi-associated PDZ and coiled-coil motif-containing protein (Homo sapiens), Q9HD26. purified CAL PDZ, TMR-peptide fluorescence polarization, 1 h. AID 504414, 2011. hit rate 0.02% among 330,000. inhibition, % at 20 µM;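 active = highest replicate inhibition of at least 40%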
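material = purified tagged CAL PDZ domain construct (CerCALP) | compound dosing = 20 µM, one dose | times = 1 h at RT | measured by = fluorescence polarization from S- and P-plane intensities, G-factor corrected | read-out = inhibition from polarization loss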
Each line names hits and unclear results; the compound was inactive in the other large screens. Most compounds without a hit are left out; they make up all but 4.3% or so of the library.

COc1ccc(C)cc1NC(=O)CCN1CCN(c2ccccc2)CC1	ALR inh 95
CCN(CCO)c1nc(SC)nc2c1sc1nc(-c3ccco3)c3c(c12)CCC3	ALR inh 97.0
COc1ccc(O)c(C(=O)c2coc(=N)c(C(=O)Nc3ccc(SC(F)F)cc3)c2)c1	CAL PDZ FP-1 39.8
O=S(=O)(c1ccc(Cl)cc1)N1CCN(c2ncccn2)CC1	Rtt109 Vps75 64
Cc1cc(=O)nc2c3ccccc3n(C(C)C(=O)Nc3cc(F)ccc3F)n12 (stereo not drawn)	none
O=C(c1ccc(=O)[nH]c1)N1CCN(S(=O)(=O)c2ccc(Cl)cc2)CC1	none
O=C(NP(=O)(N1CCCC1)N1CCCC1)C1=C(N2CCOCC2)/C(=C/c2cccc([N+](=O)[O-])c2)CC1	none
O=C(O)c1ccccc1C(=O)Nc1ccc(-c2csc(-c3ccccc3)n2)cc1	ALR inh 99
N#Cc1c(-c2cccs2)nc(SCc2ccc(Cl)cc2)[nH]c1=O	none (no result: ALR inh, CAL PDZ FP-2)
CCN(c1ccc(NC(=O)CSCc2c(C)noc2C)cc1)C(C)C	ALR inh 99
Cc1[nH]c2ccccc2c1CCCO	ALR inh 99 (no result: Rtt109 Vps75, Dyrk1A ADPGlo, CAL PDZ FP-1, CAL PDZ FP-2)
CSc1ccc(/C=C(\C(=O)O)c2ccc(S(=O)(=O)N3CCCCC3)s2)cc1	ALR inh 90.1 (no result: Rtt109 Vps75)
O=C1OC(c2ccccc2)/C(=C(/O)c2ccccc2)C1=O (stereo not drawn)	ALR inh 92.3
COc1ccc(S(=O)(=O)N2CCN(c3ncccn3)CC2)cc1	none
CC(C)NC(=S)NNc1nc2ccccc2s1	none (no result: Dyrk1A ADPGlo)
CNC(=O)c1c(NC(=O)C2=COCCO2)sc2c1CCCC2	ALR inh 81
O=C(O)CSc1nc(SCc2ccccc2Cl)nc2c1CCCC2	ALR inh 94.7 (no result: CAL PDZ FP-1)
Cc1cccc(C(=O)N/C(=C\c2ccco2)C(=O)N2CCCC2)c1	ALR inh 95
O=P(COCCOCCOCP(=O)(c1ccccc1)c1ccccc1)(c1ccccc1)c1ccccc1	none
O=S(=O)(NC1CCCCC1)c1ccc(N2CCOCC2)nc1	none
CCOc1ccc(-n2cnnn2)cc1S(=O)(=O)NCCc1ccc(OC)c(OC)c1	none
O=c1[nH]c(NC2CCCCC2)c([N+](=O)[O-])c(=O)[nH]1	none
O=c1c(C(c2ccc(Cl)cc2)c2c(O)nc3n(c2=O)CCCS3)c(O)nc2n1CCCS2	none
O=C(COc1ccc2c(-c3ccccc3)cc(=O)oc2c1)NCC(O)c1ccccc1 (stereo not drawn)	none
CCOc1ccccc1C(=O)Oc1cc(C)[nH]c(=O)c1[N+](=O)[O-]	none (no result: CAL PDZ FP-1)
CCCCc1nc(Cl)c(C#N)c2c1CCCC2	none
CC(C)c1ccc(N(CC(=O)NC(C)(C)C)C(=O)CCC(=O)Nc2nccs2)cc1	none
CC(=O)CSc1cc(-c2ccccc2)nc2ncnn12	ALR inh 98 (no result: Dyrk1A ADPGlo)
COc1ccc(-c2cc(=O)[nH]c(=O)[nH]2)cc1	none
O=C(O)/C(=C\c1ccccc1Cl)c1ccc(S(=O)(=O)N2CCCCC2)s1	none
O=C(O)c1cccc(Oc2ccc([N+](=O)[O-])cc2)c1	none (no result: CAL PDZ FP-1)
Cc1cccc(Oc2cc(NC(=O)c3ccccc3)cc([N+](=O)[O-])c2)c1	none
CCN(CC)C(=O)CSc1nnc(-c2ccccn2)n1-c1ccccc1OC	none
CNS(=O)(=O)c1cccc(C(=O)OCC(=O)c2ccc3c(c2)OCCO3)c1	CAL PDZ FP-1 45 (no result: ALR inh)
CC(Oc1cccc(Cl)c1)C(=O)Nc1ccc(N2CCOCC2)cc1N1CCOCC1 (stereo not drawn)	ALR inh 97.8
O=C(CNCCc1ccccc1)N1CCc2ccccc2C1	CAL PDZ FP-1 45 (no result: Dyrk1A ADPGlo)
CC(C)C(=O)NCC(c1ccc2c(c1)OCO2)N1CCOCC1 (stereo not drawn)	none (no result: CAL PDZ FP-1)
CC(C)OC(=O)Cc1nc2sc(-c3ccccc3)cc2c(=O)[nH]1	none
C[C@H](N)c1nnc(SCc2ccc(Cl)cc2Cl)o1	ALR inh 99 (no result: CAL PDZ FP-1)
Cc1ccc(NC2CCCN(C(=O)CCc3scnc3C)C2)cc1C (stereo not drawn)	ALR inh 99
CC(=O)N1CCN(C(=S)NC(=O)c2c(-c3ccccc3Cl)noc2C)CC1	ALR inh 95 (no result: Dyrk1A ADPGlo)
Cn1c(=O)c2c(nc(CN3CCN(c4ccccc4)CC3)n2Cc2c(F)cccc2Cl)n(C)c1=O	ALR inh 97
CCOC(=O)C1(CCCc2ccccc2)CCN(Cc2cnn(C)c2)CC1	CAL PDZ FP-1 75 (no result: ALR inh)
O=c1c(C(c2ccc(Cl)cc2)c2c(O)nc3n(c2=O)CCS3)c(O)nc2n1CCS2	ALR inh 98
COC(=O)c1sccc1NS(=O)(=O)c1ccccc1	none
Nc1nc(SCc2ccccc2)c2ncn(C3CCCO3)c2n1 (stereo not drawn)	none (no result: ALR inh)
COCCCn1c(C)csc1=Nc1cccnc1	none
O=C(O)CSCC(=O)N1CCN(c2nc3cc(Cl)ccc3s2)CC1	none
O=C(Cc1ccccc1)c1c[nH]c(C(=O)C(Cl)(Cl)Cl)c1	CAL PDZ FP-1 167.9 (no result: ALR inh)
O=C(Nc1ccc(Nc2ccccc2)cc1)C(Cl)Cl	ALR inh 92
O=C(CN1C(=O)NC2(CCCC2)C1=O)OCCOc1ccccc1Cl	none (no result: ALR inh, CAL PDZ FP-1)
COc1ccc(-c2coc(CCC(=O)N3CCN(c4cc(C)ccc4C)CC3)n2)cc1	none (no result: ALR inh)
CC(NC(=O)C12CC3CC(C1)CC(n1cncn1)(C3)C2)C12CC3CC(CC(C3)C1)C2 (stereo not drawn)	CAL PDZ FP-1 57 (no result: ALR inh)
O=C(c1ccnc(Cl)c1)N1CCCC(Nc2ccc(F)cc2)C1 (stereo not drawn)	none
O=C(CSc1ccc(C(F)(F)F)cc1[N+](=O)[O-])Nc1ccc2ccccc2c1	ALR inh 99
CCOc1cc(/C=C(/C#N)C(=O)Nc2ccc(O)cc2)cc(Br)c1O	ALR inh 98.7
CNC(=O)c1c(NC(=O)c2ccco2)sc2c1CCC2	ALR inh inconclusive
N#Cc1c(N)nc2c3c(sc(=N)c2c1N)NC(=O)CC3c1ccccc1 (stereo not drawn)	none
CCCCc1nc(N2CCOCC2)c(C#N)c2c1COC(C)(C)C2	ALR inh 100
C[C@H](N)c1nnc(SCc2c(Cl)cccc2Cl)o1	none
CN1CCN(CC(=O)Nc2ccc([N+](=O)[O-])cc2Br)CC1	none (no result: CAL PDZ FP-1)
CC(=O)NC1C(=O)N=C(SC(C)C(=O)Nc2cccc(Cl)c2)NC1=O (stereo not drawn)	ALR inh 97.7
CCN1CCCc2cc(CN(CCN3CCOCC3)C(=S)Nc3ccc(OC)c(OC)c3)ccc21	ALR inh 92.2
CCOc1ccccc1NC(C)C(=O)NC(=O)NC1CCCCC1 (stereo not drawn)	ALR inh 87.8
